Assay results taken from ChEMBL document CHEMBL1137338, “Effects of substitution on 9-(3-bromo-4-fluorophenyl)-5,9-dihydro-3H,4H-2,6-dioxa-4- azacyclopenta[b]naphthalene-1,8-dione, a dihydropyridine ATP-sensitive potassium channel opener” (J Med Chem, 2006).

How the values were obtained:
[1] = molecular target: Sulfonylurea receptor 2, Kir6.2 (Homo sapiens, UniProt O60706+Q14654); test: Ability to open human urinary bladder Kir6.2 channel containing SUR2B in Ltk cells by FLIPR assay; type: functional, cell-based
Sequence of Sulfonylurea receptor 2, Kir6.2 (Q14654 whole entry, canonical isoform): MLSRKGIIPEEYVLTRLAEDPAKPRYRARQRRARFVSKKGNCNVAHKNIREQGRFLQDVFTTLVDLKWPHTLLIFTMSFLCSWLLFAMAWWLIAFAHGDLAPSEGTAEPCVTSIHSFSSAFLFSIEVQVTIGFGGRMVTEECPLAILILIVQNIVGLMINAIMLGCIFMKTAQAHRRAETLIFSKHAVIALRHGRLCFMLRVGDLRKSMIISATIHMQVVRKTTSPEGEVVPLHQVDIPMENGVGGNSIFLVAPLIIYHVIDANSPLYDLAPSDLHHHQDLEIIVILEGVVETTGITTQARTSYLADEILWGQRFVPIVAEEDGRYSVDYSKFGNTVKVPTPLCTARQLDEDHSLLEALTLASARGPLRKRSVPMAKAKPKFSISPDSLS
Sequence of Sulfonylurea receptor 2, Kir6.2 (O60706 whole entry, canonical isoform): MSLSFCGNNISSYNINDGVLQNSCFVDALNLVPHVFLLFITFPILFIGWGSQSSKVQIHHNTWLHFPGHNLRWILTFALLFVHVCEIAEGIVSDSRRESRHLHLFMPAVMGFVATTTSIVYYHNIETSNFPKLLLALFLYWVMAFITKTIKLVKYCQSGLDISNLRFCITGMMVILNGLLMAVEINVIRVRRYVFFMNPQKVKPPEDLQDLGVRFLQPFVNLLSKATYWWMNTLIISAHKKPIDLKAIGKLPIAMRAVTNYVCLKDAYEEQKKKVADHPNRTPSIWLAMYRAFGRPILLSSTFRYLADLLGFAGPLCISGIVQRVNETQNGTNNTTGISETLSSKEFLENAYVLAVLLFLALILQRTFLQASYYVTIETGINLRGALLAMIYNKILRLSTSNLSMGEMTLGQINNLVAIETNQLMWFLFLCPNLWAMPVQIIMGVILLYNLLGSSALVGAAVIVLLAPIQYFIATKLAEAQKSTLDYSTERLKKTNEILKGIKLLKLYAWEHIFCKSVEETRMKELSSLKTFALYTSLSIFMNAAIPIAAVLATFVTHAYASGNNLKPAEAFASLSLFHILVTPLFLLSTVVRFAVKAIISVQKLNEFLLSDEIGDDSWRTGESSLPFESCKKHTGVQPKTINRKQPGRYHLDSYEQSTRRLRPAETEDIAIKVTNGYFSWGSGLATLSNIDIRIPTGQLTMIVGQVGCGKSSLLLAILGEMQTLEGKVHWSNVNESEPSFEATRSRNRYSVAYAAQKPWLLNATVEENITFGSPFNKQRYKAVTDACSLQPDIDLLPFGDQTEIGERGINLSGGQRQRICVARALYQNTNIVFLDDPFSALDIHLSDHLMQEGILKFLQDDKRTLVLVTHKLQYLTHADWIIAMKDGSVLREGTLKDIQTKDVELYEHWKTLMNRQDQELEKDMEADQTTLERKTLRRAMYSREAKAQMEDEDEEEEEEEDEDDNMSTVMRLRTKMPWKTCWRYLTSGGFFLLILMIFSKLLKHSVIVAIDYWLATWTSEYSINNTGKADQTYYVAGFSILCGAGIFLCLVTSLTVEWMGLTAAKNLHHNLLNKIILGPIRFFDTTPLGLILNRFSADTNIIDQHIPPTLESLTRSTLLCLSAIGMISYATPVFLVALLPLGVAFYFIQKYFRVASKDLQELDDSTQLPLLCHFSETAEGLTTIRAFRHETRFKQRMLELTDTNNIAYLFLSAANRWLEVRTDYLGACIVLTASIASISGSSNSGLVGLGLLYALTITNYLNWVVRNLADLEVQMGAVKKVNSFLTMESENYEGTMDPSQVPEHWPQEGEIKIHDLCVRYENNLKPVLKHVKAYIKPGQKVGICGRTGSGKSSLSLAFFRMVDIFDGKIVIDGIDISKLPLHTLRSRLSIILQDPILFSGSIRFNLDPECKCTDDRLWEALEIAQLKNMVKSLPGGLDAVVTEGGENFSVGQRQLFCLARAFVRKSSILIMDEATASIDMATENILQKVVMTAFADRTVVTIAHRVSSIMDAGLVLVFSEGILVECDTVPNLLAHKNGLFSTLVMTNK
Method in brief: (§1)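 Ltk- cells stably transfected with the Kir6.2/SUR2B exon 17- splice variant. Membrane potential was followed with DiBAC dye in a 96-well cell-based kinetic fluorescence (FLIPR) assay. The highest concentration tested was 10 µM. Each compound's maximal fluorescence response was expressed as % of the response to the reference opener.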

[2] = molecular target: Sulfonylurea receptor 2, Kir6.2 (Homo sapiens) (UniProt Q14654+O60706); test: Ability to open human urinary bladder Kir6.2 containing SUR2B in Ltk cells by FLIPR assay relative to P1075; type: functional, cell-based; method in brief: as §1

| Compound | EC50 [1] [nM] | Efficacy [2] [%] |
| --- | --- | --- |
| COC[C@@H]1OC(O)=C2C1=NC1=C(C(=O)COC1)[C@H]2c1ccc(F)c(Br)c1 (relative stereo) | 9.77 | 100 |
| CC[C@H]1OCC2=C(C1=O)[C@@H](c1ccc(F)c(Br)c1)C1=C(O)OCC1=N2 (racemic) | 1020 | 97 |
| CC[C@@H]1OCC(=O)C2=C1N=C1COC(O)=C1[C@@H]2c1ccc(F)c(Br)c1 (relative stereo) | 933 | 74 |
| CCC1(CC)OCC2=NC3=C(C(=O)COC3)C(c3ccc(F)c(Br)c3)C2=C1O (stereo not drawn) | 13800 | 42 |
| CC[C@@H]1OC(O)=C2C1=NC1=C(C(=O)C(C)(C)OC1)[C@H]2c1ccc(F)c(Br)c1 (relative stereo) | 14.5 | 105 |
| COC[C@H]1OC(O)=C2C1=NC1=C(C(=O)COC1)[C@H]2c1ccc(F)c(Br)c1 (stereo in doubt; 25a) |  | 95 |
| CCC[C@H]1OC(O)=C2C1=NC1=C(C(=O)COC1)[C@H]2c1ccc(Br)c(Cl)c1 (stereo in doubt; 44b) |  | 92 |
| CCC[C@H]1OC(O)=C2C1=NC1=C(C(=O)COC1)[C@H]2c1ccc(Cl)c(Br)c1 (racemic) |  | 120 |
| CC[C@H]1OCC(O)=C2C1=NC1=C(C(=O)COC1)[C@H]2c1ccc(Br)c(Br)c1 (stereo in doubt; 77a) |  | 120 |
| CC[C@H]1OCC(O)=C2C1=NC1=C(C(=O)COC1)[C@H]2c1ccc(Cl)c(Br)c1 (stereo in doubt; 75b) |  | 54 |
| CC[C@H]1OCC(O)=C2C1=NC1=C(C(=O)COC1)[C@H]2c1ccc(F)c(I)c1 (stereo in doubt; 73b) |  | 53 |
| CC[C@@H]1OC(O)=C2C1=NC1=C(C(=O)COC1(C)C)[C@H]2c1ccc(F)c(Br)c1 (relative stereo) | 1740 | 59 |
| CC[C@H]1OCC(O)=C2C1=NC1=C(C(=O)COC1)[C@H]2c1ccc(Cl)c(Br)c1 (racemic) |  | 70 |
| CCC[C@H]1OC(O)=C2C1=NC1=C(C(=O)COC1)[C@H]2c1ccc(C)c(Br)c1 (stereo in doubt; 46a) |  | 81 |
| CCC[C@H]1OC(O)=C2C1=NC1=C(C(=O)COC1)[C@H]2c1ccc(Cl)c(Br)c1 (stereo in doubt; 43a) |  | 90 |
| CCC[C@H]1OC(O)=C2C1=NC1=C(C(=O)COC1)[C@H]2c1ccc(F)c(I)c1 (stereo in doubt; 41a) |  | 81 |
| CC[C@H]1OCC(O)=C2C1=NC1=C(C(=O)COC1)[C@H]2c1ccc(F)c(Cl)c1 (stereo in doubt; 72a) |  | 66 |
| CCC[C@H]1OC(O)=C2C1=NC1=C(C(=O)COC1)[C@H]2c1ccc(Br)c(Br)c1 (stereo in doubt; 45b) |  | 108 |
| CC[C@H]1OCC(O)=C2C1=NC1=C(C(=O)COC1)[C@H]2c1ccc(F)c(I)c1 (stereo in doubt; 73a) |  | 69 |
| CC[C@H]1OCC(O)=C2C1=NC1=C(C(=O)COC1)[C@H]2c1ccc(C)c(Br)c1 (racemic) |  | 70 |
| CCC[C@H]1OC(O)=C2C1=NC1=C(C(=O)COC1)[C@H]2c1ccc(F)c(I)c1 (racemic) |  | 105 |
| CCC[C@H]1OC(O)=C2C1=NC1=C(C(=O)COC1)[C@H]2c1ccc(Br)c(Cl)c1 (racemic) |  | 97 |
| CCC[C@H]1OC(O)=C2C1=NC1=C(C(=O)COC1)[C@H]2c1ccc(Cl)c(Cl)c1 (stereo in doubt; 42b) |  | 62 |
| CCC[C@H]1OC(O)=C2C1=NC1=C(C(=O)COC1)[C@H]2c1ccc(F)c(Cl)c1 (racemic) |  | 42 |
| CCC[C@H]1OC(O)=C2C1=NC1=C(C(=O)COC1)[C@H]2c1ccc(Cl)c(Cl)c1 (stereo in doubt; 42a) |  | 87 |

The next lines start with the values.

| EC50 [1] [nM] | Efficacy [2] [%] | Compound |
| --- | --- | --- |
| 29.5 | 67 | CCCC[C@@H]1OC(O)=C2C1=NC1=C(C(=O)COC1)[C@H]2c1ccc(F)c(Br)c1 (relative stereo) |
| 72.4 | 74 | CC[C@H]1OC(O)=C2C1=NC1=C(C(=O)OC1)[C@H]2c1ccc(F)c(Br)c1 (relative stereo) |
| 56.2 | 102 | C[C@@H]1OC(=O)C2=C1NC1=C([C@H]2c2ccc(F)c(Br)c2)S(=O)(=O)CCC1 (relative stereo) |
| 324 | 71 | CC[C@@H]1OC(O)=C2C1=NC1=C(C(=O)OCC1)[C@H]2c1ccc(F)c(Br)c1 |
| 1.82 | 96 | C[C@H]1OCC(=O)C2=C1N=C1COC(O)=C1[C@@H]2c1ccc(F)c(Br)c1 (relative stereo) |
| 120 | 73 | CC1(C)OCC(=O)C2=C1N=C1COC(O)=C1C2c1ccc(F)c(Br)c1 (stereo not drawn) |
| 2.75 | 102 | C[C@H]1C2=C(C(=O)N1C)[C@H](c1ccc(F)c(Br)c1)C1=C(COCC1=O)N2 (relative stereo) |
| 155 | 74 | CC[C@@H]1OC(O)=C2C1=NC1=C(C(=O)CSC1)[C@H]2c1ccc(F)c(Br)c1 (relative stereo) |
| 5010 | 54 | CC[C@H]1OC(O)=C2C1=NC1=C(C(=O)OCC1)[C@H]2c1ccc(F)c(Br)c1 (relative stereo) |
| 316 | 92 | C[C@@H]1C2=C(C(=O)N1C)[C@H](c1ccc(F)c(Br)c1)C1=C(O)COCC1=N2 (relative stereo) |
| 407 | 86 | C[C@H]1OC(=O)C2=C1NC1=C([C@H]2c2ccc(F)c(Br)c2)S(=O)(=O)CC1 (relative stereo) |
| 1.17 | 88 | CC[C@@H]1CC(O)=C2C1=NC1=C(C(=O)COC1)[C@H]2c1ccc(F)c(Br)c1 (relative stereo) |
| 56.2 | 87 | CC[C@@H]1OC(O)=C2C1=NC1=C(C(=O)CCC1)[C@H]2c1ccc(F)c(Br)c1 (relative stereo) |
| 6.03 | 94 | CC[C@@H]1OC(O)=C2C1=NC1=C(C(=O)OC1)[C@H]2c1ccc(F)c(Br)c1 (relative stereo) |
| 135 | 93 | C[C@@H]1OC(=O)C2=C1NC1=C([C@H]2c2ccc(F)c(Br)c2)S(=O)(=O)CC1 (relative stereo) |
|  | 85 | C[C@H]1OC(O)=C2C1=NC1=C(C(=O)COC1)[C@H]2c1ccc(F)c(Br)c1 (stereo in doubt; 18b) |
| 17 | 96 | CC1(C)OCC2=NC3=C(C(=O)COC3)C(c3ccc(F)c(Br)c3)C2=C1O (stereo not drawn) |
|  | 92 | O=C1COCC2=C1C(c1ccc(F)c(Br)c1)C1=C(O)OCC1=N2 (stereo in doubt; 6) |
|  | 74 | CC[C@@H]1OC(O)=C2C1=NC1=C(C(=O)COC1)[C@H]2c1ccc(F)c(Br)c1 (racemic) |
|  | 62 | CCCC[C@H]1OC(O)=C2C1=NC1=C(C(=O)COC1)[C@H]2c1ccc(F)c(Br)c1 (stereo in doubt; 29a) |
| 26.9 | 77 | CC1(C)OC(O)=C2C1=NC1=C(C(=O)COC1)C2c1ccc(F)c(Br)c1 (stereo not drawn) |
|  | 85 | CC[C@@H]1OC(O)=C2C1=NC1=C(C(=O)COC1)[C@H]2c1ccc(F)c(Br)c1 (stereo in doubt; 20b) |
|  | 61 | CCCC[C@H]1OC(O)=C2C1=NC1=C(C(=O)COC1)[C@H]2c1ccc(F)c(Br)c1 (racemic) |
|  | 75 | CCC[C@H]1OC(O)=C2C1=NC1=C(C(=O)COC1)[C@H]2c1ccc(F)c(Br)c1 (stereo in doubt; 23a) |
|  | 82 | CCC[C@@H]1OC(O)=C2C1=NC1=C(C(=O)COC1)[C@H]2c1ccc(F)c(Br)c1 (stereo in doubt; 22a) |
